# From ChEMBL document CHEMBL4020827, “Targeting Multiple Effector Pathways in Pancreatic Ductal Adenocarcinoma with a G-Quadruplex-Binding Small Molecule” (J Med Chem, 2018)
# Key:
# BXPC-3 = assay: Growth inhibition of human BxPC3 cells after 96 hrs by SRB assay; format: functional, cell-based; settings: BXPC-3, 96 h
# Summary of the method: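 Cell lines kept at 37 °C, 5% CO2 in medium with 10% FBS and 2 mM L-glutamine. Compound dissolved in water, filter-sterilised, 10 mM stock diluted into media. Growth read by 96 h sulforhodamine B assay, absorbance at 540 nm. IC50 taken from mean absorbance per concentration as % of untreated wells, >3 individual determinations with standard deviations.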
# MIA PaCa-2 [1] = assay: Effect on GLI1 gene expression in human MIAPaCa2 cells at 400 nM after 24 hrs by RNA sequence analysis relative to control; format: functional
# Summary of the method: (§1)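 PANC-1 (0.35 x 10^6) or MIA PaCa-2 (1.5 x 10^6) cells seeded overnight in 60 mm plates, then exposed to 400 nM compound for 6 or 24 h; untreated cells as controls. Cells were mycoplasma-free and STR-certified. Differential expression by RNA-seq, called at FDR < 0.1.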
# MIA PaCa-2 [2] = assay: Effect on PLXNA1 gene expression in human MIAPaCa2 cells at 400 nM after 6 hrs by RNA sequence analysis relative to control; format: functional
# PANC-1 [3] = assay: Effect on AKT1S1 gene expression in human PANC1 cells at 400 nM after 24 hrs by RNA sequence analysis relative to control; format: functional; summary of the method: as §1
# MIA PaCa-2 [4] = assay: Effect on ULK1 gene expression in human MIAPaCa2 cells at 400 nM after 24 hrs by RNA sequence analysis relative to control; format: functional
# Summary of the method: (§2)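 RNA-seq: cells seeded overnight in 60 mm plates (PANC-1 0.35 x 10^6, MIA PaCa-2 1.5 x 10^6 cells/well), then exposed to 400 nM compound for 6 or 24 h against untreated controls. Cell lines mycoplasma-free by RNA-capture ELISA and STR-profiled. Differentially expressed genes called at FDR < 0.1.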
# MIA PaCa-2 [5] = assay: Effect on TEAD4 gene expression in human MIAPaCa2 cells at 400 nM after 24 hrs by RNA sequence analysis relative to control; format: functional; summary of the method: as §2
# Mus musculus = assay: Toxicity in CD-1 nude mouse xenografted with human MIAPaCa2 cells assessed as change in body weight at 15 mg/kg, iv administered twice weekly for 4 weeks measured for 40 days; format: organism-based; settings: in vivo, 960 h
# [6] = Binding affinity to 5'-FAM/3'-TAMRA labeled HSP90A promoter G-quadruplex DNA (unknown origin) assessed as change in melting temperature at 1 uM by FRET assay
# Summary of the method: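 FRET melting of FAM/TAMRA dual-labelled promoter G4 oligonucleotides, 400 nM, annealed at 95 °C for 10 min in 60 mM potassium cacodylate (pH 7.4) then cooled to RT. Ligand at 1 μM in solution with 50 mM K+. Fluorescence (ex 450–495, em 515–545 nm) read every 0.5 °C over 30–100 °C with a 30 sec hold per step. ΔTm from curve fitting; triplicate measurements.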
# [7] = Binding affinity to 5'-FAM/3'-TAMRA labeled human telomeric F21T G-quadruplex DNA by direct fluorescence method
# Summary of the method: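 Buffer was 50 mM KCl, 10 mM Tris-HCl, 1 mM EDTA, pH 7.3, 25 °C, quartz cuvette. Quenching of ligand emission at 570 nm tracked; KD from a quadratic quenching fit.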
# PANC-1 [8] = assay: Effect on PCK2 gene expression in human PANC1 cells at 400 nM after 6 hrs by RNA sequence analysis relative to control; format: functional
# PANC-1 [9] = assay: Effect on IQSEC1 gene expression in human PANC1 cells at 400 nM after 6 hrs by RNA sequence analysis relative to control; format: functional
# [10] = Selectivity index, ratio of IC50 for human WI38 cells to IC50 for human MIAPaCa2 cells; format: functional
# Summary of the method: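 SRB growth-inhibition assay over 96 h with compounds dissolved in water; cells grown in 10 % FBS at 37 °C, 5% CO2. Absorbance at 540 nm as a percentage of untreated wells gives the IC50. Values are averages of >3 determinations, with the ratio taken as WI-38 IC50 over MIA PaCa-2 IC50.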
# PANC-1 [11] = assay: Effect on PAK1 gene expression in human PANC1 cells at 400 nM after 6 hrs by RNA sequence analysis relative to control; format: functional
# PANC-1 [12] = assay: Effect on RPTOR gene expression in human PANC1 cells at 400 nM after 24 hrs by RNA sequence analysis relative to control; format: functional; summary of the method: as §2
# MCF7 = assay: Growth inhibition of human MCF7 cells after 96 hrs by SRB assay; format: functional, cell-based; settings: MCF7, 96 h
# PANC-1 [13] = assay: Effect on AKT1S1 gene expression in human PANC1 cells at 400 nM after 6 hrs by RNA sequence analysis relative to control; format: functional; summary of the method: as §1
# PANC-1 [14] = assay: Effect on IGF2 gene expression in human PANC1 cells at 400 nM after 24 hrs by RNA sequence analysis relative to control; format: functional; summary of the method: as §1
# MIA PaCa-2 [15] = assay: Effect on PRDM16 gene expression in human MIAPaCa2 cells at 400 nM after 24 hrs by RNA sequence analysis relative to control; format: functional
# PANC-1 [16] = assay: Effect on PAK1 gene expression in human PANC1 cells at 400 nM after 24 hrs by RNA sequence analysis relative to control; format: functional
# MIA PaCa-2 [17] = assay: Effect on PRKCZ gene expression in human MIAPaCa2 cells at 400 nM after 24 hrs by RNA sequence analysis relative to control; format: functional
# MIA PaCa-2 [18] = assay: Effect on SMO gene expression in human MIAPaCa2 cells at 400 nM after 6 hrs by RNA sequence analysis relative to control; format: functional; summary of the method: as §2
# MIA PaCa-2 [19] = assay: Effect on TEAD2 gene expression in human MIAPaCa2 cells at 400 nM after 6 hrs by RNA sequence analysis relative to control; format: functional; summary of the method: as §2
# PANC-1 [20] = assay: Effect on MAPK11 gene expression in human PANC1 cells at 400 nM after 24 hrs by RNA sequence analysis relative to control; format: functional
# PANC-1 [21] = assay: Effect on PFKL gene expression in human PANC1 cells at 400 nM after 24 hrs by RNA sequence analysis relative to control; format: functional
# MIA PaCa-2 [22] = assay: Effect on GLI4 gene expression in human MIAPaCa2 cells at 400 nM after 24 hrs by RNA sequence analysis relative to control; format: functional; summary of the method: as §1
# PANC-1 [23] = assay: Effect on PARD6A gene expression in human PANC1 cells at 400 nM after 24 hrs by RNA sequence analysis relative to control; format: functional
# MIA PaCa-2 [24] = assay: Effect on TEAD4 gene expression in human MIAPaCa2 cells at 400 nM after 6 hrs by RNA sequence analysis relative to control; format: functional; summary of the method: as §2
# MIA PaCa-2 [25] = assay: Antitumor activity against human MIAPaCa2 cells xenografted in CD-1 nude mouse assessed as change in tumor volume at 10 mg/kg, iv administered twice weekly for 4 weeks measured on day 62 relative to control; format: functional
# Summary of the method: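 Female CD-1 nude mice (2-3 months, 20−25 g) given 5 x 10^6 MIA PaCa-2 cells subcutaneously in right flank with Matrigel; dosing began once tumors were established (approx. 13 days, mean 0.05 cm3). Eight mice/group, IV in saline twice weekly for 28 days (8 doses) against a saline group. Tumors measured by calliper (length × width × height × π/6), with body weight. Student's t test.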
smiles,measurement,setting,value
O=C1c2ccc3c4c(c(NCCN5CCCC5)cc(c24)C(=O)N1CCCN1CCOCC1)C(=O)N(CCCN1CCOCC1)C3=O,IC50,BXPC-3,19 nM
same,log2FC,MIA PaCa-2 [1],-0.64
same,log2FC,MIA PaCa-2 [2],-0.98
same,log2FC,PANC-1 [3],-0.83
same,log2FC,MIA PaCa-2 [4],-0.6
same,log2FC,MIA PaCa-2 [5],-0.31
same,Activity,Mus musculus,Non-Toxic
same,ΔTm,[6],15.7 °C
same,Kd,[7],67 nM
same,log2FC,PANC-1 [8],-0.01
same,log2FC,PANC-1 [9],-0.86
same,Ratio IC50,[10],170
same,log2FC,PANC-1 [11],-0.54
same,log2FC,PANC-1 [12],-0.5
same,IC50,MCF7,159 nM
same,log2FC,PANC-1 [13],-0.11
same,log2FC,PANC-1 [14],-1.53
same,log2FC,MIA PaCa-2 [15],-3.39
same,log2FC,PANC-1 [16],-1.11
same,log2FC,MIA PaCa-2 [17],-2.01
same,log2FC,MIA PaCa-2 [18],-0.34
same,log2FC,MIA PaCa-2 [19],-0.65
same,log2FC,PANC-1 [20],-1.6
same,log2FC,PANC-1 [21],-0.98
same,log2FC,MIA PaCa-2 [22],-1.85
same,log2FC,PANC-1 [23],-1.41
same,log2FC,MIA PaCa-2 [24],-0.79
same,Activity,MIA PaCa-2 [25],-51.7%
